Experiments:
[1] = system: Human immunodeficiency virus 1; test: Antiviral activity against HIV-1 harboring K103N mutant infected in human MT4 cells […]; format: functional, organism-based; conditions: Human immunodeficiency virus 1, MT4
[2] = Selectivity index, ratio of CC50 for cytotoxicity against human MT4 cells to EC50 for antiviral activity against wild type HIV-1 IIIB infected in human MT4 cells; format: toxicity, cell-based; conditions: read-out: Ratio CC50/EC50
Summary of the method: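 Selectivity index calculated as CC50/EC50 ratio, both values from MTT viability readout in MT-4 cells, antiviral arm using wild-type HIV-1 IIIB.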

[3] = biological target: Human immunodeficiency virus type 1 reverse transcriptase (Human immunodeficiency virus 1) (UniProt Q72547); test: Potency index, ratio of Nevirapine IC50 to test compound IC50 for inhibition of wild type HIV-1 Reverse transcriptase
[4] = Cytotoxicity against human MT4 cells by MTT assay; format: toxicity, cell-based
[5] = system: Human immunodeficiency virus 1; test: Antiviral activity against HIV-1 harboring L100I mutant infected in human MT4 cells […]; format: functional, organism-based; conditions: Human immunodeficiency virus 1, MT4
[6] = system: Human immunodeficiency virus 1; test: Antiviral activity against HIV-1 harboring Y181C mutant infected in human MT4 cells […]; format: functional, organism-based; conditions: Human immunodeficiency virus 1, MT4
[7] = biological target: Human immunodeficiency virus type 1 reverse transcriptase (Human immunodeficiency virus 1, UniProt Q72547); test: Inhibition of wild type HIV-1 Reverse transcriptase
[8] = system: Human immunodeficiency virus 1; test: Antiviral activity against wild type HIV-1 IIIB infected in human MT4 cells […]; format: functional, organism-based; conditions: Human immunodeficiency virus 1, IIIB
[9] = system: Human immunodeficiency virus 1; test: Antiviral activity against HIV-1 harboring E138K mutant infected in human MT4 cells […]; format: functional, organism-based; conditions: Human immunodeficiency virus 1, MT4
[10] = system: Human immunodeficiency virus 1; test: Antiviral activity against HIV-1 harboring Y188L mutant infected in human MT4 cells assessed as inhibition of virus-induced cytopathic effect by MTT assay; conditions: Human immunodeficiency virus 1, MT4
[11] = Stability in human plasma assessed as parent compound remaining measured immediately; format: ADME, cell-free; conditions: read-out: Stability
[12] = Stability in human plasma assessed as parent compound remaining measured at 60 mins; format: ADME, cell-free; conditions: read-out: Stability
[13] = Stability in human plasma assessed as parent compound remaining measured at 300 mins; format: ADME, cell-free; conditions: read-out: Stability
[14] = Stability in human plasma assessed as parent compound remaining measured at 120 mins; format: ADME, cell-free; conditions: read-out: Stability
[15] = Stability in human plasma assessed as parent compound remaining measured at 15 mins; format: ADME, cell-free; conditions: read-out: Stability
[16] = Metabolic stability in human microsomes assessed as intrinsic clearance; format: ADME, Microsome; conditions: read-out: CLH
Summary of the method: (§1)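 Incubation with human liver microsomes; half-life obtained from depletion fit (R² reported), intrinsic clearance expressed per mg microsomal protein (μL/min/mg) and scaled to liver (mL/min/kg).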

[17] = Stability in human plasma assessed as half life; format: ADME, cell-free
[18] = Stability in human plasma assessed as parent compound remaining measured at 30 mins; format: ADME, cell-free; conditions: read-out: Stability
[19] = Acute toxicity in ICR mouse assessed as change in UREA level at 2 g/Kg, po measured after 14 days; format: organism-based; conditions: in vivo, 2000 mg/kg, 336 h, time 14 day
Summary of the method: (§2)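 ICR mice of both sexes received a single oral 2 g/kg dose. On day 14 after dosing, blood was examined for ALT, AST, CREA, UREA and CKMB and compared with control groups.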

[20] = Acute toxicity in ICR mouse assessed as spleen lesion at 2 g/Kg, po measured after 14 days; format: organism-based; conditions: in vivo, 2000 mg/kg, 336 h, time 14 day
Summary of the method: (§3)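 ICR mice, female and male, received one oral 2 g/kg dose. On day 14 after dosing they were dissected, and organs were examined by histopathology against a control group.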

[21] = system: Human immunodeficiency virus 1; test: Potency index, ratio of Efavirenz EC50 to test compound EC50 for antiviral activity against HIV-1 harboring Y188L mutant infected in human MT4 cells […]; format: functional
[22] = Acute toxicity in ICR mouse assessed as lung lesion at 2 g/Kg, po measured after 14 days; format: organism-based; conditions: in vivo, 2000 mg/kg, 336 h, time 14 day; summary of the method: as §3
[23] = Acute toxicity in ICR mouse assessed as change in CREA level at 2 g/Kg, po measured after 14 days; format: organism-based; conditions: in vivo, 2000 mg/kg, 336 h, time 14 day; summary of the method: as §2
[24] = Acute toxicity in ICR mouse assessed as change in CKMB level at 2 g/Kg, po measured after 14 days; format: organism-based; conditions: in vivo, 2000 mg/kg, 336 h, time 14 day; summary of the method: as §2
[25] = Acute toxicity in ICR mouse at 2 g/Kg, po measured for 2 weeks; format: organism-based; conditions: in vivo, 2000 mg/kg, 336 h
Summary of the method: (§4)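 Healthy female and male ICR mice were given a single oral dose of 2 g/kg. Growth, death and toxic symptoms were followed over 2 weeks and compared with a control group.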

[26] = Acute toxicity in ICR mouse assessed as heart lesion at 2 g/Kg, po measured after 14 days; format: organism-based; conditions: in vivo, 2000 mg/kg, 336 h, time 14 day; summary of the method: as §3
[27] = system: Human immunodeficiency virus 1; test: Potency index, ratio of Nevirapine EC50 to test compound EC50 for antiviral activity against HIV-1 harboring E138K mutant infected in human MT4 cells […]; format: functional
[28] = Acute toxicity in ICR mouse assessed as change in ALT level at 2 g/Kg, po measured after 14 days; format: organism-based; conditions: in vivo, 2000 mg/kg, 336 h, time 14 day; summary of the method: as §2
[29] = Acute toxicity in ICR mouse assessed as change in AST level at 2 g/Kg, po measured after 14 days; format: organism-based; conditions: in vivo, 2000 mg/kg, 336 h, time 14 day; summary of the method: as §2
[30] = Acute toxicity in ICR mouse assessed as […] kidney at 2 g/Kg, po measured after 14 days; format: organism-based; conditions: in vivo, 2000 mg/kg, 336 h, time 14 day; summary of the method: as §3
[31] = Acute toxicity in ICR mouse assessed as brain lesion at 2 g/Kg, po measured after 14 days; format: organism-based; conditions: in vivo, 2000 mg/kg, 336 h, time 14 day; summary of the method: as §3
[32] = Acute toxicity in ICR mouse assessed as animal death at 2 g/Kg, po measured for 2 weeks; format: organism-based; conditions: in vivo, 2000 mg/kg, 336 h; summary of the method: as §4
[33] = Acute toxicity in ICR mouse assessed as liver lesion at 2 g/Kg, po measured after 14 days; format: organism-based; conditions: in vivo, 2000 mg/kg, 336 h, time 14 day; summary of the method: as §3
[34] = Metabolic stability in human liver microsomes assessed as half life; format: ADME, Microsome; summary of the method: as §1
[35] = system: Human immunodeficiency virus 1; test: Potency index, ratio of Efavirenz EC50 to test compound EC50 for antiviral activity against HIV-1 harboring K103N mutant infected in human MT4 cells […]; format: functional
[36] = Acute toxicity in ICR mouse assessed as adverse symptoms at 2 g/Kg, po measured for 2 weeks; format: organism-based; conditions: in vivo, 2000 mg/kg, 336 h; summary of the method: as §4

Row | SMILES | EC50 [1] [nM] | selectivity ratio [2] | Ratio IC50 [3] | CC50 [4] [nM] | EC50 [5] [nM] | EC50 [6] [nM] | IC50 [7] [nM] | EC50 [8] [nM] | EC50 [9] [nM] | EC50 [10] [nM] | remaining at 0 min [11] [%] | remaining at 1 h [12] [%] | remaining at 5 h [13] [%] | remaining at 2 h [14] [%] | remaining at 0.25 h [15] [%] | microsomal CLint [16] [µL/min/mg] | half-life [17] [h] | remaining at 0.5 h [18] [%] | also measured
1 | CNC(c1ccnc(Nc2ccc(C#N)cc2)n1)c1ccc(-c2ccc(C#N)cc2)cc1OC (centres undefined) | 941 | 354 | 0.78 | 13000 | 2330 | 1300 | 963 | 36 | 224 | 7320 | – | – | – | – | – | – | – | – | –
2 | CNC(c1ccnc(Nc2ccc(C#N)cc2)n1)c1ccc(-c2ccc(C#N)cc2)cc1C(F)(F)F (centres undefined) | 1340 | 363 | 1.5 | 15000 | 2440 | 1180 | 495 | 39 | 184 | 7510 | – | – | – | – | – | – | – | – | –
3 | Cc1cc(/C=C/C#N)cc(C)c1Nc1ccnc(Nc2ccc(C#N)cc2)n1 [RILPIVIRINE] | – | – | – | – | – | – | – | – | – | – | 100 | 99.3 | 97.4 | 95.3 | 102 | 108 | > 5 | 99.4 | –
4 | CNC(c1ccnc(Nc2ccc(C#N)cc2)n1)c1ccc(-c2ccc(C#N)cc2)cc1F (centres undefined) | 10500 | 196 | 0.96 | 13000 | ≥ 11000 | 1910 | 783 | 64 | 368 | > 12700 | – | – | – | – | – | – | – | – | –
5 | COc1cc(-c2ccc(C#N)cc2)ccc1/C(=N\N)c1ccnc(Nc2ccc(C#N)cc2)n1 | 10 | 11000 | – | 54000 | 7 | 22 | 81 | 5 | 21 | 148 | 100 | 101 | 94.7 | 98.2 | 104 | 37 | > 5 | 101 | Activity [19]: Non-toxic; Activity [20]: Non-toxic; Ratio EC50 [21]: 2; Activity [22]: Non-toxic; Activity [23]: Non-toxic; Activity [24]: Non-toxic; Activity [25]: Non-toxic; Activity [26]: Non-toxic; Ratio EC50 [27]: 7.5; Activity [28]: Non-toxic; Activity [29]: Non-toxic; Activity [30]: Non-toxic; Activity [31]: Non-toxic; Activity [32]: Non-toxic; Activity [33]: Non-toxic; half-life [34]: 0.625 h; Ratio EC50 [35]: 8.6; Activity [36]: Non-toxic
6 | Cc1cc(C#N)cc(C)c1Oc1nc(Nc2ccc(C#N)cc2)nc(N)c1Br [ETRAVIRINE] | – | – | – | > 4600 | – | – | – | – | – | 20 | 100 | 97 | 78.5 | 92.1 | 102 | 21.1 | > 5 | 95.4 | half-life [34]: 1.09 h
7 | CNC(c1ccnc(Nc2ccc(C#N)cc2)n1)c1ccc(-c2ccc(C#N)cc2)cc1OC(F)(F)F (centres undefined) | 1460 | 313 | 0.38 | 18000 | 1940 | 2220 | 2000 | 56 | 320 | ≥ 7210 | – | – | – | – | – | – | – | – | –

Source: ChEMBL document CHEMBL6153064, “Structure-based discovery of novel diarylpyrimidines as potent and selective Non-Nucleoside reverse transcriptase inhibitors: From CH(CN)-Biphenyl-Diarylpyrimidines to CNNH2-Biphenyl-Diarylpyrimidines” (Eur J Med Chem, 2025)
